The values that follow come from ChEMBL document CHEMBL2424587, “Antiproliferative activity of abietane diterpenoids against human tumor cells” (J Nat Prod, 2013).

What all share (format): functional, cell-based
One experiment has as its system HL-60. Nature of the experiment: Cytotoxicity against human HL60 cells after 72 hrs by MTT assay. The following applies: HL-60, 72 h. The method, boiled down:
(§1)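 MTT assay: 1 × 10^4 exponentially growing cells per well incubated 72 h over a range of compound concentrations; MTT 0.5 mg/mL for 4 h at 37 °C, then 10% SDS in 0.05 M HCl overnight at room temperature in the dark; absorbance at 570 nm. Leukemia and SK-MEL-1 lines grown in RPMI 1640, MCF-7 in DMEM, both with 10% heat-inactivated FBS. IC50 given as mean ± SEM of 3–5 independent experiments, each in triplicate.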
A general note: Formazan colour is commonly taken as a measure of viable cells.

The next experiment has as its system MOLT-3. Nature of the experiment: Cytotoxicity against human MOLT3 cells after 72 hrs by MTT assay. The following applies: MOLT-3, 72 h. The method, boiled down: as §1
A further experiment concerns MCF7. Nature of the experiment: Cytotoxicity against human MCF7 cells after 72 hrs by MTT assay. The following applies: MCF7, 72 h. The essentials: as §1
In a further experiment the test system is U-937. Nature of the experiment: Cytotoxicity against human U937 cells after 72 hrs by MTT assay. The following applies: U-937, 72 h. The method, boiled down: as §1
Another experiment has as its system SK-MEL-1. Nature of the experiment: Cytotoxicity against human SK-MEL-1 cells after 72 hrs by MTT assay. The following applies: SK-MEL-1, 72 h. The method, boiled down: as §1

Broadly, the IC50 is the point on the concentration scale where inhibition reaches its midpoint. A low value points to greater potency in that assay. Take `CC(=O)Oc1c(C(C)C)cc2c(c1OC(C)=O)[C@@]1(C)CCCC(C)(C)C1=C(O)C2=O`: the concentration for half-maximal inhibition (IC50) is 11.5 µM in the experiment on HL-60; 13.4 µM in the experiment on MOLT-3; above 30 µM in the experiment on MCF7; 8.4 µM with U-937; 24.1 µM with SK-MEL-1.
`COc1cc([C@@H]2c3cc4c(cc3[C@@H](O[C@@H]3O[C@@H]5CO[C@@H](C)O[C@H]5[C@H](O)[C@H]3O)[C@H]3COC(=O)[C@H]23)OCO4)cc(OC)c1O` [ETOPOSIDE]: the IC50 with HL-60 turned out to be 0.5 µM; in the experiment with U-937, 1.4 µM.
`CC(=O)OC1=C2C(C)(C)CCC[C@]2(C)c2c(cc(C(C)C)c(OC(C)=O)c2OC(C)=O)C1=O`: the IC50 with HL-60 was 4.1 µM; in the experiment with MOLT-3, 4.6 µM; in the experiment with MCF7 it was above 30 µM; in the experiment on U-937, 4.6 µM; in the experiment with SK-MEL-1, 9.9 µM.
Take `COc1c(O)c2c(c(O)c1C(C)C)C(=O)C[C@H]1C(C)(C)CCC[C@]21C` [INUROYLEANOL]: the IC50 was 20.8 µM with HL-60; above 30 µM in the experiment on MOLT-3; above 30 µM in the experiment with MCF7; 11.1 µM in the experiment on U-937; above 30 µM with SK-MEL-1.
`CC(=O)O[C@H]1C2=C(C(=O)C(OC(=O)c3ccc([N+](=O)[O-])cc3)=C(C(C)C)C2=O)[C@@]2(C)CCCC(C)(C)[C@@H]2[C@@H]1O`: the IC50 was determined as 8.4 µM in the experiment on HL-60; 10 µM in the experiment on MOLT-3; 11.4 µM in the experiment on MCF7; 1.1 µM in the experiment with U-937; 5.7 µM in the experiment with SK-MEL-1.
Taken in the same sequence, the figures for `CC(=O)O[C@H]1C2=C(C(=O)C(OC(=O)c3ccc(Cl)cc3)=C(C(C)C)C2=O)[C@@]2(C)CCCC(C)(C)[C@@H]2[C@@H]1OC(=O)c1ccc(Cl)cc1` were 5.7 µM, above 30 µM, above 30 µM, 5.6 µM and above 30 µM.
For `COC(=O)/C=C(\C)C[C@@H](OC(C)=O)[C@@]1(C)[C@H](C)CC=C2[C@@H]1CCCC2(C)C`, in that order: above 30 µM, above 30 µM, above 30 µM, above 30 µM and above 30 µM.
Turning to `CC(=O)O[C@H]1C2=C(C(=O)C(O)=C(C(C)C)C2=O)[C@@]2(C)CCCC(C)(C)[C@@H]2[C@@H]1OC(=O)c1ccc([N+](=O)[O-])cc1`, the IC50 stood at 3.8 µM in the experiment on HL-60; 1.5 µM in the experiment on MOLT-3; 9.1 µM in the experiment on MCF7; 1.4 µM in the experiment with U-937; 6.7 µM in the experiment with SK-MEL-1.
Turning to `CC(=O)O[C@H]1C2=C(C(=O)C(O)=C(C(C)C)C2=O)[C@@]2(C)CCCC(C)(C)[C@@H]2[C@@H]1O`, the IC50 in the experiment with HL-60 turned out to be 25.4 µM; with MOLT-3 it was 12.7 µM; with MCF7, 6.8 µM; in the experiment with U-937, 13.7 µM; in the experiment on SK-MEL-1 it was 29.1 µM.
Consider `CC(C)c1c(O)c(O)c2c(c1O)C(=O)C(O)=C1C(C)(C)CCC[C@@]12C`, for which the IC50 with HL-60 was 4.1 µM; with MOLT-3, 8.8 µM; with MCF7 it was 27.5 µM; with U-937, 4.3 µM; in the experiment on SK-MEL-1, 10 µM.
On to `CCO[C@@H]1C[C@H]2C(C)(C)CCC[C@]2(C)C2=C1C(=O)C(C(C)C)=C(O)C2=O`, for which the IC50 in the experiment with HL-60, with MOLT-3, with MCF7, with U-937 and in the experiment with SK-MEL-1 was above 30 µM in each case.
In the case of `CC(=O)O[C@H](C/C(C)=C/C(=O)O)[C@@]1(C)[C@H](C)CC=C2[C@@H]1CCCC2(C)C`, the IC50 with HL-60, in the experiment with MOLT-3, with MCF7, in the experiment on U-937 and with SK-MEL-1 was above 30 µM each time.
For the compound `CC(C)C1=CC2=CC(=O)[C@H]3C(C)(C)CCC[C@]3(C)C2=C(O)C1=O` [TAXODIONE], the IC50 with HL-60 is 4.8 µM; in the experiment with MOLT-3, 1.8 µM; in the experiment with MCF7, above 30 µM; with U-937, 3 µM; in the experiment on SK-MEL-1 it was 9.6 µM.
For `COc1ccc(C(=O)OC/C=C(\C)C[C@@H](O)[C@@]2(C)[C@H](C)CC=C3[C@@H]2CCCC3(C)C)cc1`, in that order: above 30 µM, above 30 µM, above 30 µM, above 30 µM and above 30 µM.
Taken in the same sequence, the figures for `CCCC(=O)O[C@@H]1[C@@H](OC(C)=O)C2=C(C(=O)C(O)=C(C(C)C)C2=O)[C@@]2(C)CCCC(C)(C)[C@H]12` were 5.6 µM, 3.5 µM, 6.5 µM, 3.4 µM and 3.6 µM.
Taken in the same sequence, the figures for `CC(C)C1=C(O)C(=O)C2=C(CC[C@H]3C(C)(C)CCC[C@]23C)C1=O` [ROYLEANONE] were above 30 µM, 13.6 µM, above 30 µM, above 30 µM and above 30 µM.
On to `C/C(=C\CO)C[C@@H](O)[C@@]1(C)[C@H](C)CC=C2[C@@H]1CCCC2(C)C`, for which the IC50 in the experiment with HL-60, with MOLT-3, in the experiment on MCF7, in the experiment on U-937 and in the experiment with SK-MEL-1 was above 30 µM in each case.
As to `C/C(=C\COC(=O)c1ccccc1)C[C@@H](O)[C@@]1(C)[C@H](C)CC=C2[C@@H]1CCCC2(C)C`, the concentration for half-maximal inhibition (IC50) in the experiment with HL-60, with MOLT-3, in the experiment with MCF7, with U-937 and in the experiment with SK-MEL-1 was above 30 µM throughout.
For the compound `CCC(=O)OC1=C(C(C)C)C(=O)C2=C(C1=O)[C@@]1(C)CCCC(C)(C)[C@@H]1[C@H](OC(=O)CC)[C@H]2OC(C)=O`, the IC50 in the experiment with HL-60 turned out to be 4.7 µM; with MOLT-3 it was 10.8 µM; in the experiment on MCF7, 28.3 µM; with U-937 it was 3.9 µM; in the experiment on SK-MEL-1, 27.4 µM.
For `CC(=O)O[C@@H]1[C@@H](OC(C)=O)C2=C(C(=O)C(O)=C(C(C)C)C2=O)[C@@]2(C)CCCC(C)(C)[C@H]12`, in that order: 15.9 µM, 5.4 µM, 23.3 µM, 12.1 µM and 16.2 µM.
Taken in the same sequence, the figures for `C[C@H]1Cc2c(O)c3c(c(O)c2O1)[C@@]1(C)CCC(=O)C(C)(C)C1=C(O)C3=O` [TEUVINCENONE A] were 3.5 µM, 2.7 µM, above 30 µM, 1.5 µM and above 30 µM.
Turning to `CCC(=O)OC/C=C(\C)C[C@@H](O)[C@@]1(C)[C@H](C)CC=C2[C@@H]1CCCC2(C)C`, the IC50 was above 30 µM in the experiment with HL-60; above 30 µM with MOLT-3; above 30 µM in the experiment on MCF7; 24.7 µM in the experiment on U-937; above 30 µM in the experiment with SK-MEL-1.
In the case of `COc1c(O)c2c(c(O)c1C(C)C)C(=O)C[C@H]1C(C)=C(C)C(=O)C[C@]21C`, the IC50 with HL-60, in the experiment with MOLT-3, with MCF7, with U-937 and in the experiment on SK-MEL-1 was above 30 µM throughout.
Turning to `CC(=O)O[C@H](C/C(C)=C/CO)[C@@]1(C)[C@H](C)CC=C2[C@@H]1CCCC2(C)C`, the IC50 with HL-60, in the experiment with MOLT-3, with MCF7, in the experiment on U-937 and in the experiment with SK-MEL-1 was above 30 µM throughout.
On to `CCCC(=O)OC/C=C(\C)C[C@@H](O)[C@@]1(C)[C@H](C)CC=C2[C@@H]1CCCC2(C)C`, for which the IC50 in the experiment on HL-60, in the experiment with MOLT-3, with MCF7, in the experiment with U-937 and with SK-MEL-1 was above 30 µM each time.
Take `CC(=O)OC1=C(C(C)C)C(=O)C2=C(C1=O)[C@@]1(C)CCCC(C)(C)[C@@H]1[C@H](OC(C)=O)[C@H]2OC(C)=O`: the IC50 was 9 µM in the experiment with HL-60; 3 µM in the experiment on MOLT-3; 5.9 µM with MCF7; 6.4 µM in the experiment on U-937; 8.1 µM in the experiment on SK-MEL-1.
`CCC(=O)O[C@@H]1[C@@H](OC(C)=O)C2=C(C(=O)C(O)=C(C(C)C)C2=O)[C@@]2(C)CCCC(C)(C)[C@H]12`: the IC50 in the experiment with HL-60 amounted to 11.8 µM; in the experiment on MOLT-3, 6.3 µM; with MCF7, 17.1 µM; in the experiment with U-937, 7 µM; in the experiment with SK-MEL-1, 9 µM.
